Assay results: ChEMBL document CHEMBL3286322, “Synthesis and anti-cholinesterase activity of new 7-hydroxycoumarin derivatives” (Eur J Med Chem, 2014)
Activity calls are given as the source filed them. No cut-off for these calls is given here.

Columns and labels:
[1] = Antioxidant activity assessed as ferric ion reducing activity using fe3+-TPTZ measured per gram of protein by FRAP assay; assay type: functional
In short: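 Reducing power measured against a FRAP reagent prepared by mixing acetate buffer (pH 3.6), 10 mM TPTZ in 40 mM HCl, and 20 mM ferric chloride hexahydrate. Test compounds act as reductants, converting the ferric tripyridyl triazine complex to the blue ferrous form, which is read colorimetrically. The method follows Benzie and Strain.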

Cholinesterase = Cholinesterase (Equus caballus, UniProt P81908); assay: Inhibition of equine serum BChE using butyrylthiocholine iodide as substrate by spectrophotometer analysis
Chain of Cholinesterase (P81908 whole entry): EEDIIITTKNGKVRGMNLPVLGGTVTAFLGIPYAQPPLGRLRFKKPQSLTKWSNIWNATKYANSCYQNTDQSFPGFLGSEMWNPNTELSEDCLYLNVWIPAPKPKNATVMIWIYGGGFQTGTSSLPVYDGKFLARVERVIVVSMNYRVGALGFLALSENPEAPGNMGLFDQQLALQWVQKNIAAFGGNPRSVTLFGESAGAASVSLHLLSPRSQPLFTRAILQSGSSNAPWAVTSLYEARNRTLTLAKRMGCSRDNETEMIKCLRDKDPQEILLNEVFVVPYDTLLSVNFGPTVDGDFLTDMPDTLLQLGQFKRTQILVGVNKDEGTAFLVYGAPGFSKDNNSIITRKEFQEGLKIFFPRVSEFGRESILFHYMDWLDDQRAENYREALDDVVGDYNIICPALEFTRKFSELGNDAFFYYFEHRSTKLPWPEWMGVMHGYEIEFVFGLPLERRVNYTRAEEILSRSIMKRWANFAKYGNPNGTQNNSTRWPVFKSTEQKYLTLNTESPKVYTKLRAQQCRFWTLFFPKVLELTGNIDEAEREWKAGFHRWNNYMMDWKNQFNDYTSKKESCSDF
In short: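 Compound stocks were made in DMSO/ethanol (1:9) and diluted to final concentrations with 0.1 M potassium phosphate buffer, pH 8.0. IC50 values are mean ± SE of three independent experiments.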

Acetylcholinesterase [2] = target: T1, Acetylcholinesterase (Electrophorus electricus, UniProt O42275); assay: Inhibition of electric eel AChE using acetylthiocholine iodide as substrate by spectrophotometer analysis
T1 sequence (O42275 whole entry): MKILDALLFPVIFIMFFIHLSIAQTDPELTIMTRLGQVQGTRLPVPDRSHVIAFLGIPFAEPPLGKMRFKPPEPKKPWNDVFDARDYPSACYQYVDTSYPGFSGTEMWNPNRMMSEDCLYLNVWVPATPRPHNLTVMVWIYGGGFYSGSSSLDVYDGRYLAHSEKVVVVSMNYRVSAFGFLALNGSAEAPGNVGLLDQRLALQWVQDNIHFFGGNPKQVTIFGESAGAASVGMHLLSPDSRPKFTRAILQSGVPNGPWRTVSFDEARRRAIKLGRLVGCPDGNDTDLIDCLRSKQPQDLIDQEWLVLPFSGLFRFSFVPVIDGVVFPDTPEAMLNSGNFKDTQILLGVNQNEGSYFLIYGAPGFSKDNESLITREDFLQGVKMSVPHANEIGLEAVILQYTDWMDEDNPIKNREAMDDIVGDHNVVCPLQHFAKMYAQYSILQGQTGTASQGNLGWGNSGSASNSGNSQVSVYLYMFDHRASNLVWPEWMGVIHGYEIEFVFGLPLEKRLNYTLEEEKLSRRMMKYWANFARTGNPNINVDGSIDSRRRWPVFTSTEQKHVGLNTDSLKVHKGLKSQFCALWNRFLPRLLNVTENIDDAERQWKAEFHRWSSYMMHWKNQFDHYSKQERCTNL

[3] = Neuroprotective activity in rat PC12 cells assessed as inhibition H2O2-induced reduction of cell viability at 1 to 10 uM after 24 hrs by MTT assay; assay type: functional, cell-based; details: PC-12
In short: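 PC12 cells differentiated with NGF (50 ng/ml) in serum-free medium for 5 days, until neurite outgrowth was seen by microscopy. Cells were pre-incubated with compound at 1, 5 or 10 for 3 h, then exposed to H2O2 (300). Viability was expressed relative to the H2O2-only group. A reference compound was run at 5.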

[4] = Cytotoxicity against rat PC12 cells at 1 to 10 uM; assay type: cell-based; details: pc-12, 10 µM
Acetylcholinesterase [5] = target: T1, Acetylcholinesterase; assay: Inhibition of electric eel AChE using acetylthiocholine as substrate by Lineweavere-Burk plot
In short: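 Compound stocks were made in DMSO/ethanol (1:9) and diluted in 0.1 M potassium phosphate buffer, pH 8.0. Initial AChE velocity was measured at inhibitor levels of 0, 0.64, 1.27 and 2.55 across varied acetylthiocholine concentrations. Inhibition type was read from a Lineweaver–Burk plot, and Ki was calculated from a secondary plot.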

[6] = Neuroprotective activity in rat PC12 cells assessed as inhibition H2O2-induced reduction of cell viability at 5 uM after 24 hrs by MTT assay; assay type: functional, cell-based; details: PC-12
In short: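 PC12 cells were differentiated in serum-free medium with NGF (50 ng/ml) for 5 days until neurite outgrowth appeared. Cells were preincubated with compound at 1, 5 or 10 for 3 h, then challenged with H2O2 (300). Viability is expressed relative to the H2O2-treated group.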

Structure (SMILES)	Activity [1]	IC50 (Cholinesterase)	IC50 (Acetylcholinesterase [2])	Activity [3]	Activity [4]	Ki (Acetylcholinesterase [5])	Activity [6]
O=C(COc1ccc2ccc(=O)oc2c1)N1CCC(Cc2ccccc2)CC1	0.05 µmol	46 µM	9.8 µM	–	–	–	–
O=C(CCCOc1ccc2ccc(=O)oc2c1)N1CCN(c2ccccc2)CC1	1.13 µmol	120 µM	3.43 µM	–	–	–	–
O=C(CCCOc1ccc2ccc(=O)oc2c1)N1CCN(c2ccc(F)cc2)CC1	1.37 µmol	75 µM	50 µM	–	–	–	–
Cc1cc(=O)oc2cc(OCCCC(=O)N3CCN(c4ccccc4)CC3)ccc12	0.07 µmol	68 µM	20.8 µM	–	–	–	–
O=C(COc1ccc2ccc(=O)oc2c1)NC1CCN(Cc2ccccc2)CC1	0.06 µmol	42 µM	1.6 µM	Active	Non-toxic	1.32 µM	–
Cc1cc(=O)oc2cc(OCCCC(=O)N3CCN(c4ccc(F)cc4)CC3)ccc12	0.08 µmol	24 µM	41.6 µM	–	–	–	–
O=C(CCCOc1ccc2ccc(=O)oc2c1)N1CCC(O)(c2ccc(Br)cc2)CC1	0.03 µmol	180 µM	73 µM	–	–	–	–
O=C(COc1ccc2ccc(=O)oc2c1)N1CCN(c2ccccc2F)CC1	0.07 µmol	86 µM	34.5 µM	–	–	–	–
O=C(CCCOc1ccc2ccc(=O)oc2c1)N1CCC(Cc2ccccc2)CC1	1.61 µmol	387 µM	6.9 µM	–	–	–	–
O=C(COc1ccc2ccc(=O)oc2c1)N1CCN(c2ccccc2)CC1	1.94 µmol	50 µM	33 µM	–	–	–	–
O=C1O[C@H]([C@@H](O)CO)C(O)=C1O	7.26 µmol	–	–	–	–	–	–
Cc1cc(=O)oc2cc(OCCCC(=O)N3CCN(c4ccccc4O)CC3)ccc12	2.01 µmol	184 µM	6.2 µM	–	–	–	–
COc1ccc(CCNC(=O)COc2ccc3ccc(=O)oc3c2)cc1OC	5.43 µmol	163 µM	74 µM	–	–	–	–
Cc1cc(=O)oc2cc(OCCCC(=O)N3CCC(O)(c4ccc(Br)cc4)CC3)ccc12	0.06 µmol	141 µM	34.6 µM	–	–	–	–
O=C(CCCOc1ccc2ccc(=O)oc2c1)N1CCN(c2ccc(Cl)c(Cl)c2)CC1	0.78 µmol	80 µM	26 µM	–	–	–	–
O=C(CCCOc1ccc2ccc(=O)oc2c1)N1CCN(c2ccccc2F)CC1	0.15 µmol	15 µM	6.9 µM	–	–	–	–
O=C(COc1ccc2ccc(=O)oc2c1)N1CCN(c2ccc(Cl)c(Cl)c2)CC1	2.01 µmol	120 µM	26.8 µM	–	–	–	–
Cc1cc(=O)oc2cc(OCCCC(=O)N3CCN(c4ccccc4F)CC3)ccc12	0.1 µmol	29 µM	16.4 µM	–	–	–	–
O=C(CCCOc1ccc2ccc(=O)oc2c1)N1CCN(c2ccccc2O)CC1	2.82 µmol	280 µM	7 µM	–	–	–	–
O=c1c(O)c(-c2ccc(O)c(O)c2)oc2cc(O)cc(O)c12	10.8 µmol	–	–	–	–	–	Active
Cc1cc(=O)oc2cc(OCCCC(=O)N3CCN(c4ccc(Cl)c(Cl)c4)CC3)ccc12	0.05 µmol	250 µM	4.38 µM	–	–	–	–
